Laboratory results from ChEMBL document CHEMBL4251703, “Linker Variation and Structure-Activity Relationship Analyses of Carboxylic Acid-based Small Molecule STAT3 Inhibitors” (ACS Med Chem Lett, 2018).
Activity calls are given as the source filed them. The rule behind the calls is not given here.

system: MDA-MB-231; assay: Cytotoxicity against human MDA-MB-231 cells harboring active STAT3 assessed as decrease in cell viability up to 10 uM after 72 hrs by CyQuant dye based assay; type: functional
Method in brief: (§1)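 Cells were grown in 96-well format and treated once with 0–10 μM compound for 72 h. Viable cells were quantified by CyQuant proliferation assay and plotted as % viability against concentration. Data are mean ± SD of three independent determinations.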

Structure (SMILES)	Activity
O=C(O)c1ccc(N(Cc2ccc(C3CCCCC3)cc2)C(=O)[C@H]2CCCN2S(=O)(=O)c2c(F)c(F)c(F)c(F)c2F)cc1O	Active

molecular target: Signal transducer and activator of transcription 3 (Mus musculus) (UniProt P42227); assay: (§2) Inhibition of STAT3 DNA binding activity in mouse NIH/3T3 nuclear extract preincubated for 30 mins followed by [32P]hSIE addition measured after 30 mins by electrophoretic mobility shift assay
Method in brief: (§3)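 STAT3 DNA-binding was measured by EMSA using nuclear extracts of equal total protein from v-Src-transformed fibroblasts containing activated STAT3. Extracts were preincubated for 30 min with 0–100 μM compound, then incubated with radiolabeled hSIE probe.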

Sequence of Signal transducer and activator of transcription 3 (Mus musculus) (P42227 whole entry): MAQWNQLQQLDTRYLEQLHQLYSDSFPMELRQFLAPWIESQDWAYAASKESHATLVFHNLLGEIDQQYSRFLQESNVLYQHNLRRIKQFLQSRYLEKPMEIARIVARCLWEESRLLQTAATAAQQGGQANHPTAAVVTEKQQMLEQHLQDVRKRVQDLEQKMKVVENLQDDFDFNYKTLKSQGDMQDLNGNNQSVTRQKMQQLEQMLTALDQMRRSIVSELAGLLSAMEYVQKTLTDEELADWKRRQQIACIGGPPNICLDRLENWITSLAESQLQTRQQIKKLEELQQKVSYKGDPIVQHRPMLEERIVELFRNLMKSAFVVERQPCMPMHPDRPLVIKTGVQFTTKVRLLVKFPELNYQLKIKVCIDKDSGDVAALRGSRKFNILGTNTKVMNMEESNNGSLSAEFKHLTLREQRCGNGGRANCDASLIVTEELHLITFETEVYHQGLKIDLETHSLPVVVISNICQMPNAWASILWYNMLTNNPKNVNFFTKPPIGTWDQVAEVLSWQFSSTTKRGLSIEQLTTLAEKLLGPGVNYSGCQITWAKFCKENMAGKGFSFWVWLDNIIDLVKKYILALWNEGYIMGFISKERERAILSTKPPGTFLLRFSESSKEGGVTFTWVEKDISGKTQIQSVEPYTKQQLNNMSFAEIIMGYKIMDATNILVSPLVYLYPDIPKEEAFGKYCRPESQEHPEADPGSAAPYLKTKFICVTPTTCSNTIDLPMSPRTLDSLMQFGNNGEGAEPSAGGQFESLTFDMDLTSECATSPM

inhibition	Structure (SMILES)
inactive	CN([C@@H](CN)C(=O)N(Cc1ccc(C2CCCCC2)cc1)c1ccc(C(=O)O)c(O)c1)S(=O)(=O)c1c(F)c(F)c(F)c(F)c1F
inactive	C[C@H](C(=O)N(Cc1ccc(C2CCCCC2)cc1)c1c(F)cc(C(=O)O)cc1F)N(C)S(=O)(=O)c1c(F)c(F)c(F)c(F)c1F
Active	CN([C@H](CO)C(=O)N(Cc1ccc(C2CCCCC2)cc1)c1ccc(C(=O)O)c(O)c1)S(=O)(=O)c1c(F)c(F)c(F)c(F)c1F
inactive	CN([C@@H](CCO)C(=O)N(Cc1ccc(C2CCCCC2)cc1)c1ccc(C(=O)O)c(O)c1)S(=O)(=O)c1c(F)c(F)c(F)c(F)c1F
inactive	C[C@@H](O)[C@@H](C(=O)N(Cc1ccc(C2CCCCC2)cc1)c1ccc(C(=O)O)c(O)c1)N(C)S(=O)(=O)c1c(F)c(F)c(F)c(F)c1F
inactive	CC[C@@H](C(=O)N(Cc1ccc(C2CCCCC2)cc1)c1ccc(C(=O)O)c(O)c1)N(C)S(=O)(=O)c1c(F)c(F)c(F)c(F)c1F
Active	CN([C@H](CO)C(=O)N(Cc1ccc(C2CCCCC2)cc1)c1ccc(C(=O)O)cc1)S(=O)(=O)c1c(F)c(F)c(F)c(F)c1F
Active	CN([C@H](CCO)C(=O)N(Cc1ccc(C2CCCCC2)cc1)c1ccc(C(=O)O)c(O)c1)S(=O)(=O)c1c(F)c(F)c(F)c(F)c1F
Active	CN([C@H](CN)C(=O)N(Cc1ccc(C2CCCCC2)cc1)c1ccc(C(=O)O)c(O)c1)S(=O)(=O)c1c(F)c(F)c(F)c(F)c1F
inactive	CN([C@@H](CO)C(=O)N(Cc1ccc(C2CCCCC2)cc1)c1ccc(C(=O)O)c(O)c1)S(=O)(=O)c1c(F)c(F)c(F)c(F)c1F
inactive	C[C@H](C(=O)N(Cc1ccc(C2CCCCC2)cc1)c1ccc2cn[nH]c2c1)N(C)S(=O)(=O)c1c(F)c(F)c(F)c(F)c1F
Active	C[C@H](O)[C@H](C(=O)N(Cc1ccc(C2CCCCC2)cc1)c1ccc(C(=O)O)c(O)c1)N(C)S(=O)(=O)c1c(F)c(F)c(F)c(F)c1F
inactive	C[C@H](C(=O)N(Cc1ccc(C2CCCCC2)cc1)c1ccc(C(=O)O)c(F)c1)N(C)S(=O)(=O)c1c(F)c(F)c(F)c(F)c1F
inactive	C[C@H](C(=O)N(Cc1ccc(C2CCCCC2)cc1)c1ccc2c(c1)CNC2=O)N(C)S(=O)(=O)c1c(F)c(F)c(F)c(F)c1F
Active	CC[C@H](C(=O)N(Cc1ccc(C2CCCCC2)cc1)c1ccc(C(=O)O)c(O)c1)N(C)S(=O)(=O)c1c(F)c(F)c(F)c(F)c1F

Further lines, the molecule ahead of its results:

Structure (SMILES)	inhibition
CN(CC(=O)N(Cc1ccc(C2CCOCC2)cc1)c1ccc(C(=O)O)cc1)S(=O)(=O)c1c(F)c(F)c(F)c(F)c1F	inactive
CN(CC(=O)N(Cc1ccc(C2CCCCC2)cc1)c1ncc(C(=O)O)o1)S(=O)(=O)c1c(F)c(F)c(F)c(F)c1F	inactive
CN(CC(=O)N(Cc1ccc(C2CCCCCC2)cc1)c1ccc(C(=O)O)cc1)S(=O)(=O)c1c(F)c(F)c(F)c(F)c1F	inactive
CN(CC(=O)N(Cc1ccc(C2CCCCC2)cc1)c1cccc(CC(=O)O)c1)S(=O)(=O)c1c(F)c(F)c(F)c(F)c1F	inactive
O=C(O)c1ccc(N(Cc2ccc(C3CCCCC3)cc2)C(=O)[C@H]2CCCN2S(=O)(=O)c2c(F)cc(F)c(F)c2F)cc1O	inactive
CN(CC(=O)N(Cc1ccc(N2CCCCC2)cc1)c1ccc(C(=O)O)cc1)S(=O)(=O)c1c(F)c(F)c(F)c(F)c1F	inactive
CN(CC(=O)N(Cc1ccc(C2=CCCCCC2)cc1)c1ccc(C(=O)O)cc1)S(=O)(=O)c1c(F)c(F)c(F)c(F)c1F	inactive
CN([C@@H](CC(=O)O)C(=O)N(Cc1ccc(C2CCCCC2)cc1)c1ccc(C(=O)O)c(O)c1)S(=O)(=O)c1c(F)c(F)c(F)c(F)c1F	inactive
CN(CC(=O)N(Cc1ccc(C2CCNCC2)cc1)c1ccc(C(=O)O)c(O)c1)S(=O)(=O)c1c(F)c(F)c(F)c(F)c1F	inactive
CN(CC(=O)N(Cc1ccc(C2CCCCC2)cc1)c1nc(C(=O)O)co1)S(=O)(=O)c1c(F)c(F)c(F)c(F)c1F	inactive
CN(CC(=O)N(Cc1ccc(C2CCOCC2)cc1)c1ccc(C(=O)O)c(O)c1)S(=O)(=O)c1c(F)c(F)c(F)c(F)c1F	inactive
O=C(O)c1ccc(N(Cc2ccc(C3CCCCC3)cc2)C(=O)[C@H]2CCCN2C(=O)c2c(F)c(F)c(F)c(F)c2F)cc1O	inactive
O=C(O)c1ccc(N(Cc2ccc(C3CCCCC3)cc2)C(=O)[C@H]2CCCN2Cc2c(F)c(F)c(F)c(F)c2F)cc1O	inactive
Cc1cc(N(Cc2ccc(C3CCCCC3)cc2)C(=O)CN(C)S(=O)(=O)c2c(F)c(F)c(F)c(F)c2F)ccc1C(=O)O	inactive
CN(CC(=O)N(Cc1ccc(C2CCOCC2)cc1)c1ccc(C(=O)NO)c(O)c1)S(=O)(=O)c1c(F)c(F)c(F)c(F)c1F	inactive
O=C(O)c1ccc(N(Cc2ccc(C3CCCCC3)cc2)C(=O)[C@H]2CCCN2S(=O)(=O)c2cc(F)cc(F)c2F)cc1O	inactive
CN(CC(=O)N(Cc1ccc(C2CCCCC2)nc1)c1ccc(C(=O)O)c(O)c1)S(=O)(=O)c1c(F)c(F)c(F)c(F)c1F	inactive
CN([C@H](CC(=O)O)C(=O)N(Cc1ccc(C2CCCCC2)cc1)c1ccc(C(=O)O)c(O)c1)S(=O)(=O)c1c(F)c(F)c(F)c(F)c1F	Active
Cc1cc(C(=O)O)cc(C)c1N(Cc1ccc(C2CCCCC2)cc1)C(=O)CN(C)S(=O)(=O)c1c(F)c(F)c(F)c(F)c1F	inactive
CN(CC(=O)N(Cc1ccc(C2CCCCC2)cc1)c1ccc(C(=O)O)[n+]([O-])c1)S(=O)(=O)c1c(F)c(F)c(F)c(F)c1F	inactive
CN(CC(=O)N(Cc1ccc(C2CCC(F)(F)CC2)cc1)c1ccc(C(=O)O)c(O)c1)S(=O)(=O)c1c(F)c(F)c(F)c(F)c1F	inactive
CN(CC(=O)N(Cc1ccc(C2CCCCC2)cc1)c1ccc(C(=O)O)nc1)S(=O)(=O)c1c(F)c(F)c(F)c(F)c1F	inactive
CN(CC(=O)N(Cc1ccc(C2CCCCC2)cc1)c1ccc(C(=O)O)c(O)c1)C(=O)c1c(F)c(F)c(F)c(F)c1F	inactive
C[C@H](C(=O)N(Cc1ccc(C2CCOCC2)cc1)c1ccc(C(=O)[O-])c(O)c1)N(C)S(=O)(=O)c1c(F)c(F)c(F)c(F)c1F.[Na+]	inactive
CN([C@H](CO)C(=O)N(Cc1ccc(C2CCCCC2)cc1)c1ccc(C(=O)NO)cc1)S(=O)(=O)c1c(F)c(F)c(F)c(F)c1F	Active
CC[C@H](C(=O)N(Cc1ccc(C2CCC(F)(F)CC2)cc1)c1ccc(C(=O)O)c(O)c1)N(C)S(=O)(=O)c1c(F)c(F)c(F)c(F)c1F	inactive
CN(CC(=O)N(Cc1ccc(C2CCCCC2)cc1)c1ccc(C(=O)O)c(O)c1)Cc1c(F)c(F)c(F)c(F)c1F	inactive

molecular target: Signal transducer and activator of transcription 3 (Mus musculus, UniProt P42227); assay: as §2; method in brief: as §3
Sequence (P42227 whole entry): as above

IC50 [µM]	Structure (SMILES)
> 26	CN(CC(=O)N(Cc1ccc(C2CCCCC2)cc1)c1ccc(C(=O)O)c(O)c1)S(=O)(=O)c1cc(C(F)(F)F)cc(C(F)(F)F)c1
> 26	CN(CC(=O)N(Cc1ccc(C2CCCCC2)cc1)c1ccc(C(=O)O)c(O)c1)S(=O)(=O)c1cc(F)cc(F)c1F
> 26	CN(CC(=O)N(Cc1ccc(C2CCCCC2)cc1)c1ccc(C(=O)O)c(O)c1)S(=O)(=O)c1cccnc1
5.5	O=C(NO)c1ccc(N(Cc2ccc(C3CCCCC3)cc2)C(=O)[C@H]2CCCN2S(=O)(=O)c2c(F)c(F)c(F)c(F)c2F)cc1O
> 26	CN(CC(=O)N(Cc1ccc(C2CCCCC2)cc1)c1ccc(C(=O)O)c(O)c1)S(=O)(=O)c1ccc(F)c(F)c1F
> 26	CN(CC(=O)N(Cc1ccc(C2CCCCC2)cc1)c1ccc(C(=O)O)c(O)c1)S(=O)(=O)c1cc(F)ccc1F
8.6 to 14.4	CN(CC(=O)N(Cc1ccc(C2CCCCC2)cc1)c1ccc(C(=O)O)c(Cl)c1)S(=O)(=O)c1c(F)c(F)c(F)c(F)c1F
> 26	CN(CC(=O)N(Cc1ccc(C2CCCCC2)cc1)c1ccc(C(=O)O)c(O)c1)S(=O)(=O)c1c(F)cc(F)cc1F
> 26	CN(CC(=O)N(Cc1ccc(C2CCCCC2)cc1)c1ccc(C(=O)O)c(O)c1)S(=O)(=O)c1cc(F)cc(F)c1
6.8	C[C@@H](C(=O)N(Cc1ccc(C2CCCCC2)cc1)c1ccc(C(=O)NO)c(O)c1)N(C)S(=O)(=O)c1c(F)c(F)c(F)c(F)c1F

system: not listed separately; assay: Solubility of the compound in simulated intestinal fluid at pH 6.8; type: physicochemical
Method in brief: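 Aqueous solubility was determined in pH 7.4 PBS and in pH 6.8 buffered simulated intestinal fluid, reported in μg/mL.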

solubility [mg/mL]	Structure (SMILES)
0.127	C[C@H](C(=O)N(Cc1ccc(C2CCCCC2)cc1)c1ccc(C(=O)[O-])c(O)c1)N(C)S(=O)(=O)c1c(F)c(F)c(F)c(F)c1F.[Na+]

molecular target: Signal transducer and activator of transcription 3 (Homo sapiens) (UniProt P40763); assay: Inhibition of STAT3 in human MDA-MB-468 cells assessed as reduction in p-STAT3(Y705) level at 5 uM after 1 to 24 hrs by immunoblot analysis; type: cell-based
Sequence (P40763 whole entry): as the sequence (P42227 whole entry) above, with D760E counted along it

inhibition	Structure (SMILES)
Active	O=C(O)c1ccc(N(Cc2ccc(C3CCCCC3)cc2)C(=O)[C@H]2CCCN2S(=O)(=O)c2c(F)c(F)c(F)c(F)c2F)cc1O
Active	O=C(O)c1ccc(N(Cc2ccc(C3CCCCC3)cc2)C(=O)[C@H]2CCCN2S(=O)(=O)c2c(F)c(F)c(F)c(F)c2F)c(F)c1

system: MDA-MB-468; assay: Cytotoxicity against human MDA-MB-468 cells harboring active STAT3 assessed as decrease in cell viability up to 10 uM after 72 hrs by CyQuant dye based assay; type: functional; method in brief: as §1

Structure (SMILES)	Activity
O=C(O)c1ccc(N(Cc2ccc(C3CCCCC3)cc2)C(=O)[C@H]2CCCN2S(=O)(=O)c2c(F)c(F)c(F)c(F)c2F)cc1O	Active

system: MCF7; assay: Cytotoxicity against human MCF7 cells assessed as decrease in cell viability up to 10 uM after 72 hrs by CyQuant dye based assay; type: functional; method in brief: as §1

Structure (SMILES)	Activity
O=C(O)c1ccc(N(Cc2ccc(C3CCCCC3)cc2)C(=O)[C@H]2CCCN2S(=O)(=O)c2c(F)c(F)c(F)c(F)c2F)cc1O	inactive

molecular target: Signal transducer and activator of transcription 3 (Homo sapiens) (UniProt P40763); assay: Inhibition of STAT3 in human MDA-MB-231 cells assessed as reduction in p-STAT3(Y705) level at 5 uM after 1 to 24 hrs by immunoblot analysis; type: cell-based

p-STAT3(Y705) reduction (qualitative call)	Structure (SMILES)
Active	O=C(O)c1ccc(N(Cc2ccc(C3CCCCC3)cc2)C(=O)[C@H]2CCCN2S(=O)(=O)c2c(F)c(F)c(F)c(F)c2F)cc1O
Active	O=C(O)c1ccc(N(Cc2ccc(C3CCCCC3)cc2)C(=O)[C@H]2CCCN2S(=O)(=O)c2c(F)c(F)c(F)c(F)c2F)c(F)c1
